PRMT1 FP inh – inhibitors of human PRMT1. inhibition, % at 2.79 µM. 1.3% of 370,000 active. recombinant PRMT1, activity-based probe fluorescence polarization. Q99873;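 active = inhibition above about 21% made by adding two undisclosed values, limit read from the data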
Target sequence (Q99873 whole entry, looked up): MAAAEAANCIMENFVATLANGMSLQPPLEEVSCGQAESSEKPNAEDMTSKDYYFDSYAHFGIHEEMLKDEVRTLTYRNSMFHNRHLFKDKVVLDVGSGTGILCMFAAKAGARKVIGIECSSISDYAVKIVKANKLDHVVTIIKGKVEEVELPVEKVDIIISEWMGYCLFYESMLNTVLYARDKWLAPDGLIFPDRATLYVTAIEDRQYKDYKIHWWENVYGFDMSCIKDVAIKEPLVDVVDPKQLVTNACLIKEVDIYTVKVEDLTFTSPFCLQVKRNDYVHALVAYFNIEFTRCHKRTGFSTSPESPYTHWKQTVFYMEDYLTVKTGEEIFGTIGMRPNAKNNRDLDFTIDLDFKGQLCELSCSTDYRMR
SIAE inh – blocks human sialic acid acetylesterase; Q9HAT2; SIAE FP-Rh probe binding, fluorescence polarization; inhibition, % at 9.66 µM; 0.69% of 370,000 active;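 active = inhibition above a cutoff: mean of compounds within the control limits plus 3 SD of those, cut at about 17% in these data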
mABHD4 FP – inhibits mouse alpha/beta hydrolase domain 4; purified mABHD4, FP-Rh probe fluorescence polarization; AID 720543; inhibition, % at 8.92 µM; 0.54% of 370,000 active;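 active = inhibition exceeding the mean over every tested compound plus 3 SD, cut at about 30% in these data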
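system = mouse ABHD4 enzyme, wild type | medium = HEPES pH 7.0, NaCl, Pluronic buffer | also added = FP-Rh probe | incubation = Enzyme–compound pre-incubation 45 min, then probe 60 min, both 25 °C | technique = fluorescence polarization, excitation 525 nm, emission 598 nm, BODIPY TMR filters | controls = S159A mutant high control, sample median low control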
HTRA1 inh – inhibitors of human serine peptidase HTRA1 | AID 504803 | 0.5% of 340,000 active | recombinant HTRA1, FP-rhodamine activity-based probe, fluorescence polarization | inhibition, % at 5.96 µM; in the data active = inhibition above about 36%
TCR CD3 inh – human TCR-CD3 binding inhibition; TAMRA-labeled TCR probe fluorescence, biochemical; inhibition, % at 9.4 µM; 0.37% of 360,000 active; in the data active = inhibition above about 19%;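 note: recombinant mutant TCR 2C K166C tagged with TAMRA read by polarization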
ATG4B inhibitor – blocks human ATG4B protease cleavage of LC3 substrate; Q9Y4P1; ATG4B cleavage of LC3-PLA2, NBD-HPC fluorescence, 1 h; inhibition, % at 8.33 µM; 0.51% of 340,000 active; AID 504462; in the data active = inhibition above about 40%
PRMT1 confirm – PRMT1 (human) inhibition, FP confirmation | shares compounds with PRMT1 FP inh | recombinant His-PRMT1, activity-based probe fluorescence polarization | inhibition, % at 2.79 µM | 42% of 3,300 active | AID 687036;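 active = mean inhibition across replicates above the hit cutoff derived for the earlier primary screen, cut at about 22% in these data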
ABHD4 confirm – confirmation of mouse ABHD4 inhibitors. shares compounds with mABHD4 FP. purified mABHD4, FP-Rh probe fluorescence polarization. inhibition, % at 8.92 µM. 55% of 1,800 active;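 active = mean inhibition across replicates above the hit cutoff set in the primary screen, cut at about 30% in these data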
SIAE confirm – confirmation of human SIAE inhibitors; shares compounds with SIAE inh; 13% of 2,300 active; AID 1117263; SIAE FP-Rh activity-based probe, fluorescence polarization; inhibition, % at 9.66 µM;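 active = mean inhibition of the replicates above the hit cutoff set in the primary screen, cut at about 17% in these data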;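 note: inhibitors lower polarization as more probe stays unbound to SIAE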
Numbers stand for hits; n = inactive; x = not tested or not shown; ! = not active in a repeat. This is a sample that favours compounds with a hit; in the whole collection about 2.9% have one here.

SMILES	PRMT1 FP inh	SIAE inh	mABHD4 FP	HTRA1 inh	TCR CD3 inh	ATG4B inhibitor	ABHD4 confirm	others
COc1ccc(S(=O)(=O)N/N=C(/C)c2ccncc2)c(OC)c1	n	n	71	n	n	n	n
CCCCCn1c(C)c(CC(=O)Nc2ccc(Oc3cccnc3)c(C)c2)c2ccccc21	n	n	n	x	n	x	x
Cc1nc(N)sc1-c1csc(N(C)c2ccc(O)cc2)n1	n	n	34	n	n	n	n
COC/C=C/C1=CC2=CC(=O)C(C)(OC(=O)c3cnc4ccccc4n3)C(=O)C2=CN1Cc1ccccc1 (configuration not stated)	n	n	34	n	n	n	n
CCOC(=O)Cc1cc(=O)c2c(=O)n(-c3ccccc3)[nH]c2[nH]1	n	17.7	57.1	n	n	n	n	SIAE confirm=n
C/C(=N\NC(=O)c1nc2ccccn2c1C)c1cc2ccccc2o1	n	n	n	n	n	n	x
COc1cccc(OC)c1C(=O)Nc1ccc(N2CCCC2)cc1	n	n	33	n	n	n	38
Cn1c(SCC(=O)Nc2ccccc2-c2ccccc2)nnc1-c1ccccc1	n	n	n	x	x	x	x
C=CCOc1ccc(C(c2c(C(=O)O)[nH]c3ccccc23)c2c(C(=O)O)[nH]c3ccccc23)cc1	n	n	55.3	n	n	n	52.8
COC(=O)[C@H](C(C)C)N(CCCc1cn(Cc2ccc(C)cc2)nn1)S(=O)(=O)c1ccc(F)cc1Br	n	n	n	x	x	x	x
Cc1nn(Cc2ccccc2)c2c1C(c1cccc(Cl)c1)C(C#N)=C(N)O2 (configuration not stated)	n	n	54.4	n	n	n	40.5
COc1ccc2[nH]c3c(C)c4ccncc4c(C)c3c2c1	n	21.3	31.7	n	n	n	57.0	SIAE confirm=19.8
C=CCS/C(N)=N\N=C\c1cc(Br)cc([N+](=O)[O-])c1O	n	n	31	n	n	n	n
CCCCNc1c(-c2ccc(SC3CCCCC3)cc2)nc2cnccn12	n	n	33.8!	n	n	n	n
CS(=O)(=O)OC12CCCN(C1)/C(=C/c1ccc(Cl)cc1)C2 (configuration not stated)	n	n	n	x	x	x	x
COc1ccc(CCC[C@@H](CCC(=O)N(c2ccccc2)c2ccccc2)CCc2ccccc2)cc1	n	n	n	x	x	x	x
O=C(O)c1cccc(N/N=C/c2cc(Br)cc(Br)c2O)c1	n	31.2	56.4	n	n	n	80.1	SIAE confirm=n
COC(=O)[C@@]1(C)[C@H]2C(=O)N(Cc3ccccc3)C(=O)[C@H]2[C@H]2CN=C(SCc3ccccc3)N21	n	n	n	n	n	x	x
COc1ccc(CN(C)C(=O)C2CCCN(c3nc4ccccc4o3)C2)cc1 (configuration not stated)	n	n	n	x	x	x	x
COc1ccc2c(Cl)c(C(=O)N/N=C/c3ccc4c(c3)OCO4)sc2c1	n	n	n	n	n	n	x
Cc1csc(=O)n1CCC(=O)OCC(=O)Nc1cc([N+](=O)[O-])ccc1Cl	n	n	56	n	n	n	n
Nc1[nH]c(C(=O)c2ccc(Br)cc2)c(-c2ccc(F)cc2)c1C(=O)NCCc1c[nH]c2ccccc12	n	n	32.8	x	n	x	n
Cc1ccc(/C=C2\SC(=S)N(CC3CCCO3)C2=O)o1 (configuration not stated)	23.4	n	29.6	n	n	n	n
CCN(Cc1ccccc1)S(=O)(=O)CCNC(=O)c1ccc(OC)cc1	n	n	n	n	n	n	x
COc1ccc(C(=O)c2[nH]c(N)c(C(=O)NCCc3c[nH]c4ccccc34)c2-c2ccc(Cl)c(F)c2)cc1	n	20.6	34.5	x	n	x	36.7	SIAE confirm=n
SMILES	PRMT1 FP inh	SIAE inh	mABHD4 FP	HTRA1 inh	TCR CD3 inh	ATG4B inhibitor	ABHD4 confirm	others
CNC(=O)[C@@H](NC(=O)[C@H](CC(C)C)[C@H](O)C(=O)NO)C(C)(C)C	n	n	n	x	x	x	x
O=C1C2C3C=CC(C3=C3CCCCC3)C2C(=O)N1c1ccccc1 (configuration not stated)	43	19	n	n	n	n	x	PRMT1 confirm=n;SIAE confirm=n
O=C(Nc1ccc(C(F)(F)F)cc1)OC1CC2CC1[C@H]1CCCCN1C2 (some centres not stated)	n	n	n	x	x	x	x
O=S(=O)(c1ccccc1Br)N(Cc1cn(Cc2ccccc2)nn1)C1CC1	n	n	n	x	x	x	x
CCCNc1c(F)c(F)c2c(C)c3ccccc3nc2c1F	n	n	50.8	50.9	n	n	44.5
CN(C)c1ccc(C(=O)NCC2CCN(C(=O)C(=O)c3cccs3)CC2)cc1	n	n	n	x	n	x	x
COC(=O)[C@@H](Cc1c[nH]c2ccccc12)NCc1ccc(B(O)O)cc1	n	n	72	n	n	n	64
COc1cc(NC(=O)Nc2nc(C(N)Cc3ccc(C(F)(F)F)cc3)cs2)cc(OC)c1OC (configuration not stated)	n	n	44	x	n	x	39
COC(=O)[C@H](Cc1c[nH]c2ccccc12)NCc1cccc(B(O)O)c1	n	n	77	n	n	n	62
Cc1ccc2nc(-c3cccc(N)c3)[nH]c2c1	n	n	n	n	n	n	x
N#C/C(=C(/O)c1ccc(-c2cccc([N+](=O)[O-])c2)o1)c1nc2ccccc2s1	n	n	31	n	n	n	56
CCCCNc1c(-c2ccc(OC)c(SC3CCCCC3)c2)nc2cc(C)ccn12	n	n	30.0	n	n	n	37.0
CCC1=NN(C(=O)c2ccc(Cl)cc2)C(O)(c2ccc(C)cc2)C1 (configuration not stated)	n	n	n	n	n	n	x
COc1ccc(CN2CCC(N3CC(C)OC(C)C3)CC2)c(OC)c1OC (configuration not stated)	n	n	32	n	n	n	n
O=C(CCNS(=O)(=O)c1ccccc1C(F)(F)F)NNC(=O)C1COc2ccccc2O1 (configuration not stated)	n	n	42	n	n	n	n
c1cncc(CNc2nc(-c3cccnc3)nc3ccccc23)c1	n	n	n	n	n	n	x
Cc1ccc(NC(=O)CSc2sc3c(O)cc(=O)[nH]c3c2C#N)c(F)c1	n	n	n	n	n	n	x
CC(C)(c1ccccc1)c1ccc(OCC(O)CNC2CCN(Cc3ccccc3)CC2)cc1 (configuration not stated)	n	n	31.6	n	n	n	36.2
CCOc1cccc2sc(Cl)nc12	n	n	n	n	n	n	x
CC(C)CCNC(=O)CSc1nc2c(c(=O)[nH]1)CCC2	n	n	n	x	x	x	x
